Laboratory results published in ChEMBL document CHEMBL4428115, “Molecular docking studies, biological and toxicity evaluation of dihydroisoquinoline derivatives as potential anticancer agents” (Bioorg Med Chem, 2016).
The source made the active and inactive calls. The calls are words filed in the database; no cut-off is given here.

What was measured:
LNCaP = experiment: Antiproliferative activity against human LNCAP cells; type: functional, cell-based
CEM/C2 = experiment: Antiproliferative activity against human CEM/C2 cells; type: functional, cell-based
[1] = Acute toxicity in Balbc/cmdb mouse assessed as clinical signs at 2000 mg/kg, po administered as single dose in second stage of experiment measured for 14 days; type: organism-based; conditions: in vivo, 336 h
Summary of the method: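 Acute toxic class method per OECD Guideline 423 / EU Method B.1 tris, run in three stages of three female Balbc/cmdb mice each. Fasted about 3 h, then given a single dose by metal stomach tube in DMSO at 0.5 mL/100 g bw. Stage doses were 300, 2000, then 2000 mg/kg bw. General and detailed clinical observations daily for 14 days; body weights recorded.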

Jurkat = experiment: Antiproliferative activity against human Jurkat cells; type: functional, cell-based
A498 = experiment: Antiproliferative activity against human A498 cells; type: functional, cell-based
[2] = Selectivity index, ratio of IC50 for mouse BALB/3T3 cells to IC50 for human HL60/MX2 cells; type: toxicity; conditions: BALB/3T3 cells versus HL60/MX2 cells, read-out: Ratio IC50
Summary of the method: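 Ratio of the BALB/3T3 IC50 to the HL-60 or HL-60/MX2 IC50. Cells were plated at 1 × 10^4 per well 24 h before dosing and exposed for 72 h to 0.01–1000 µg/mL from DMSO stock. BALB/3T3 was read by SRB (TCA fix, 540 nm) and the leukemia lines by MTT (4 h, SDS/DMF lysis, 570 nm). Triplicates; 3–5 experiments.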

[3] = Selectivity index, ratio of IC50 for mouse BALB/3T3 cells to IC50 for human LoVo cells; type: toxicity; conditions: BALB/3T3 cells versus LoVo cells, read-out: Ratio IC50
[4] = Selectivity index, ratio of IC50 for human MCF10 cells to IC50 for human HL60 cells; type: toxicity; conditions: MCF10 cells versus HL60 cells, read-out: Ratio IC50
Summary of the method: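 Selectivity index is the ratio of the IC50 for the normal line to the IC50 for the cancer line. Both IC50 values come from 72 h antiproliferative assays: SRB for adherent cells, MTT for HL-60.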

HL-60 = experiment: Effect on cyclin A levels in human HL60 cells at 1 ug/ml after 72 hrs by Western-blot analysis; type: functional, cell-based
Summary of the method: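 HL-60 (2 × 10^5 cells/mL) treated 72 h at 1 µg/mL with DMSO control, then lysed in RIPA buffer with protease/phosphatase inhibitors. 100 µg protein resolved on 4–20% gels and transferred to nitrocellulose. Probed with rabbit primary antibody, fluorescein-linked anti-rabbit secondary, then anti-fluorescein–alkaline phosphatase with ECF substrate; fluorescence scanned. Densitometry normalized to actin, reported as fold change versus control.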

Question: Which IC50 (LNCaP) does the source give for CCOC(=O)C1(C(=O)OCC)Cc2cc(OCc3ccccc3)cc(OCc3ccccc3)c2C=N1 here?
Answer: 3.3 µM

Question: What about the IC50 (CEM/C2) of the same molecule?
Answer: 0.4 µM

Question: What about the Activity [1] of the same molecule?
Answer: Non-Toxic

Question: And the IC50 (Jurkat)?
Answer: 14.4 µM

Question: And the IC50 (A498)?
Answer: 13.3 µM

Question: And the selectivity ratio [2]?
Answer: 7

Question: And the selectivity ratio [3]?
Answer: 32.6

Question: And the selectivity ratio [4]?
Answer: 4 to 8

Question: What about the Activity (HL-60) of the same molecule?
Answer: inactive
